Assay results taken from ChEMBL document CHEMBL1148409, “In vitro structure-activity relationship and in vivo studies for a novel class of cyclooxygenase-2 inhibitors: 5-aryl-2,2-dialkyl-4-phenyl-3(2H)furanone derivatives” (J Med Chem, 2004).

Tests used:
Rattus norvegicus [1] = test: Antiinflammatory activity was determined by measuring adjuvant-induced arthritis in rats using preventive method; dose administered daily twice; type: functional
Outline: (§1)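 Preventive adjuvant arthritis in male Lewis rats (200 ~ 210 g), 10 per group. On day 0, 0.1 mL of 1% heat-killed M. butyricum in incomplete Freund's adjuvant was injected subplantar into the right hindpaw. Oral gavage dosing ran from day -1 to day 16. Left hindpaw volume was measured by plethysmometer on day 17, and % inhibition versus control was calculated.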

Rattus norvegicus [2] = test: Ability of compound to cause gastric ulcerogenicity was determined in rats at 30 mg/kg when administered daily once; type: functional, Stomach
Outline: (§2)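 Male SD rats (130 ~ 140 g) were dosed by oral gavage for 7 days, with compound suspended in 1% methylcellulose. Rats were fasted overnight before necropsy and killed 4 h after the last dose. Stomachs were scored for ulceration on a scale where 1 is an apparently normal stomach and 2 is pinpoint ulcers only.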

Rattus norvegicus [3] = test: Inhibition of carrageenan-induced rat foot oedema following 3 mg/kg administration.; type: functional
Outline: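 Male SD rats (160 ~ 190 g) were fasted overnight and given compound in 1% methylcellulose by oral gavage, at least 5 animals per group. One hour later, 0.05 mL of 1% carrageenan in saline was injected subplantar into the right hindpaw. Paw swelling was measured by plethysmometer 4 h after dosing and expressed as % inhibition.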

[4] = target: T1, Prostaglandin G/H synthase 1 (Mus musculus, UniProt P22437); test: In vitro inhibitory activity against prostaglandin G/H synthase 1 using mouse peritoneal macrophage method
T1 sequence (P22437 whole entry): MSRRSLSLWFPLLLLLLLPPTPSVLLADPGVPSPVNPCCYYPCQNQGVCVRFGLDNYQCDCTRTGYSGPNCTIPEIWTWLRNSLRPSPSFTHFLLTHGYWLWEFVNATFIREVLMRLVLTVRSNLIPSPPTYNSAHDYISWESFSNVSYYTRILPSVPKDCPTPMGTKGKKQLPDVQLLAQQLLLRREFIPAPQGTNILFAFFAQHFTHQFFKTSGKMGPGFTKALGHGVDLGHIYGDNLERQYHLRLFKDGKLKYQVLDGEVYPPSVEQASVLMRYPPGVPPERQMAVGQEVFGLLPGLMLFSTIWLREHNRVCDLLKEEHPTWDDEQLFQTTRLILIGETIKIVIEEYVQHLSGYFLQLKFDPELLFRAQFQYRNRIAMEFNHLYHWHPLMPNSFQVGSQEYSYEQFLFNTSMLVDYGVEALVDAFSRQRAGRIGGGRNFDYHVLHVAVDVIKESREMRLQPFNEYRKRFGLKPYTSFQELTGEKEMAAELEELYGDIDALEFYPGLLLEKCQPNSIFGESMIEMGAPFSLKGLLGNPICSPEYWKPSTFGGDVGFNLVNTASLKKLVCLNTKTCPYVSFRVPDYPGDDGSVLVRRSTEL
Outline: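 Freshly harvested mouse peritoneal macrophages were the enzyme source. Cells were preincubated 10 min at 37 °C with inhibitor in DMSO, then stimulated with calcium ionophore A23187 for 10 min. The reaction was stopped with indomethacin in 0.1% BSA buffer and centrifuged, and supernatant TXB₂ was measured by ELISA.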

[5] = target: T2, Prostaglandin G/H synthase 2 (Mus musculus, UniProt Q05769); test: In vitro inhibitory activity against prostaglandin G/H synthase 2 using mouse peritoneal macrophage method
T2 sequence (Q05769 whole entry): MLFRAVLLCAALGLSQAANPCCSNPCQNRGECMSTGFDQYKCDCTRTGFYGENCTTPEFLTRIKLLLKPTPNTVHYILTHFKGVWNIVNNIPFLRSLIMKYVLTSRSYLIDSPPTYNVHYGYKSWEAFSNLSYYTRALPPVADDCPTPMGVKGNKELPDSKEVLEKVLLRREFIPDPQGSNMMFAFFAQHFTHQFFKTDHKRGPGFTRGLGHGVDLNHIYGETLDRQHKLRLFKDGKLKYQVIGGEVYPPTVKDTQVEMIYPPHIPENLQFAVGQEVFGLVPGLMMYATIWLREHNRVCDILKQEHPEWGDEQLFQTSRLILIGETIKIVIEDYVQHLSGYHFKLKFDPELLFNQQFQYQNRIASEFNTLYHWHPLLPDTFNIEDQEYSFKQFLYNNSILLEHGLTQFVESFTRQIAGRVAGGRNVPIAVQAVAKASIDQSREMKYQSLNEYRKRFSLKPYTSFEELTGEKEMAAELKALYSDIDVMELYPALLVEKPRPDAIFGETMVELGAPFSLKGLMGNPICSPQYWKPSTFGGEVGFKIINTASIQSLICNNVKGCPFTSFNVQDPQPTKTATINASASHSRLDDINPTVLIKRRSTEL

Rattus norvegicus [6] = test: Antiinflammatory activity was determined by measuring adjuvant-induced arthritis in rats using therapeutic method; dose administered daily twice; type: functional
Outline: (§3)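 Therapeutic adjuvant arthritis in male SD rats (160 ~ 190 g). On day 0, 0.1 mL of 1% heat-killed M. butyricum in incomplete Freund's adjuvant was injected subplantar into the right hindpaw. On day 14, rats with left hindpaw swelling over 0.37 mL were selected and randomized. Daily treatment ran from day 14 to day 22, and % inhibition was taken from day-22 foot volumes.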

Rattus norvegicus [7] = test: Antiinflammatory activity was determined by measuring adjuvant-induced arthritis in rats using preventive method; dose administered daily once; type: functional; outline: as §1
Rattus norvegicus [8] = test: Antiinflammatory activity was determined by measuring adjuvant-induced arthritis in rats using therapeutic method; dose administered daily once; type: functional; outline: as §3
Rattus norvegicus [9] = test: Antiinflammatory activity was determined by measuring adjuvant-induced arthritis in rats using preventive method; Range is 0.2~0.3 (dose administered daily twice ); type: functional; outline: as §1
Rattus norvegicus [10] = test: Antiinflammatory activity was determined by measuring adjuvant-induced arthritis in rats using therapeutic method; (dose administered daily once); type: functional; outline: as §3
Rattus norvegicus [11] = test: Antiinflammatory activity was determined by measuring adjuvant-induced arthritis in rats using preventive method; Range is 0.1~0.2 (dose administered daily twice); type: functional; outline: as §1
Rattus norvegicus [12] = test: Ability of compound to cause gastric ulcerogenicity was determined in rats at 5 mg/kg when administered daily once; type: functional, Stomach; outline: as §2
Rattus norvegicus [13] = test: Ability of compound to cause gastric ulcerogenicity was determined in rats at 5 mg/kg; type: functional, Stomach; outline: as §2

Structure (SMILES)	inhibition in vivo at 3 mg/kg (Rattus norvegicus [3]) [%]	IC50 [4] [nM]	IC50 [5] [nM]	other results
CS(=O)(=O)c1ccc(C2=C(c3ccccc3)C(=O)OC2)cc1 [ROFECOXIB]	–	–	–	ED50 (Rattus norvegicus [1]): 0.74 mg/kg/day
CC1(C)OC(c2ccc(S(C)(=O)=O)cc2)=C(c2cc(F)cc(F)c2)C1=O	34	–	–	Activity (Rattus norvegicus [2]): 1.8
CC1(C)OC(c2ccc(S(C)(=O)=O)c(F)c2)=C(c2cccc(Cl)c2)C1=O	28	–	–	–
CCC1(C)OC(c2ccc(S(C)(=O)=O)cc2)=C(c2cccc(Cl)c2)C1=O (stereo unspecified)	23	–	–	–
CCC1(C)OC(c2ccc(S(C)(=O)=O)cc2)=C(c2cc(Cl)cc(Cl)c2)C1=O (stereo unspecified)	–	47000	70.5	–
CC(=O)c1ccc(C2=C(c3ccc(S(N)(=O)=O)cc3)OC(C)(C)C2=O)cc1	26	675	33.7	–
Cc1ccc(-c2cc(C(F)(F)F)nn2-c2ccc(S(N)(=O)=O)cc2)cc1 [CELECOXIB]	34	–	–	ED50 (Rattus norvegicus [6]): 0.37 mg/kg/day
Cc1cnc(NC(=O)C2=C(O)c3ccccc3S(=O)(=O)N2C)s1 [MELOXICAM]	–	–	–	ED50 (Rattus norvegicus [7]): 0.28 mg/kg/day
Cn1cc(C2=C(c3ccc(S(C)(=O)=O)cc3)OC(C)(C)C2=O)cn1	36	86600	1440	ED50 (Rattus norvegicus [8]): ~0.3 mg/kg/day
CC1(C)OC(c2ccc(S(C)(=O)=O)cc2)=C(c2ccc(Br)cc2)C1=O	–	71.2	71.2	–
CC1(C)OC(c2ccc(S(N)(=O)=O)c(F)c2)=C(c2cc(F)cc(F)c2)C1=O	31	–	–	–
CS(=O)(=O)c1ccc(C2=C(c3cccc(F)c3)C(=O)C3(CCCC3)O2)cc1	–	7760	7760	–
Cc1onc(-c2ccccc2)c1-c1ccc(S(N)(=O)=O)cc1 [VALDECOXIB]	–	–	–	ED50 (Rattus norvegicus [6]): 0.032 mg/kg/day
CC1(C)OC(c2ccc(S(N)(=O)=O)cc2)=C(c2ccc(F)c(F)c2)C1=O	–	5010	18.5	–
CCC1(CC)OC(c2ccc(S(C)(=O)=O)cc2)=C(c2ccccc2)C1=O	–	81000	13500	–
CC1(C)OC(c2ccc(S(C)(=O)=O)cc2)=C(c2cccc(F)c2)C1=O	36	–	–	Activity (Rattus norvegicus [2]): 1.8; ED50 (Rattus norvegicus [9]): 0.3 mg/kg/day; ED50 (Rattus norvegicus [10]): 0.07 mg/kg/day
CC1(C)OC(c2ccc(S(N)(=O)=O)c(F)c2)=C(c2cccc(F)c2)C1=O	27	–	–	–
CS(=O)(=O)c1ccc(C2=C(c3ccccc3)C(=O)C3(CCCCC3)O2)cc1	–	26100	5230	–
CC(=O)c1cccc(C2=C(c3ccc(S(C)(=O)=O)cc3)OC(C)(C)C2=O)c1	22	–	–	–
CC1(C)OC(c2ccc(S(C)(=O)=O)c(F)c2)=C(c2cc(F)cc(F)c2)C1=O	–	–	–	ED50 (Rattus norvegicus [8]): > 0.1 mg/kg/day

Structure (SMILES)	inhibition in vivo at 3 mg/kg (Rattus norvegicus [3]) [%]	IC50 [4] [nM]	IC50 [5] [nM]	other results
Cc1cccc(C2=C(c3ccc(S(C)(=O)=O)cc3)OC3(CCCCC3)C2=O)c1	–	7570	–	–
CC(=O)c1ccc(C2=C(c3ccc(S(C)(=O)=O)cc3)OC(C)(C)C2=O)cc1	–	–	–	ED50 (Rattus norvegicus [11]): 0.1 mg/kg/day
CCC1(C)OC(c2ccc(S(C)(=O)=O)cc2)=C(c2cccc(C(F)(F)F)c2)C1=O (stereo unspecified)	–	23600	–	–
CC1(C)OC(c2ccc(S(N)(=O)=O)cc2F)=C(c2cc(F)cc(F)c2)C1=O	32	–	–	–
CC1(C)OC(c2ccc(S(C)(=O)=O)cc2)=C(c2cccc(C(F)(F)F)c2)C1=O	31	–	–	–
COc1ccc2c(c1)c(CC(=O)O)c(C)n2C(=O)c1ccc(Cl)cc1 [INDOMETHACIN]	45	–	–	Activity (Rattus norvegicus [12]): 3.5
CC1(C)OC(c2ccc(S(N)(=O)=O)cc2)=C(c2ccsc2)C1=O	–	13700	343	–
Cn1cc(C2=C(c3ccc(S(N)(=O)=O)cc3)OC(C)(C)C2=O)cn1	29	–	–	–
CC1(C)OC(c2ccc(S(N)(=O)=O)cc2)=C(c2cccc(C(F)(F)F)c2)C1=O	–	1990	26.7	–
Cc1ccc(-c2ncc(Cl)cc2-c2ccc(S(C)(=O)=O)cc2)cn1 [ETORICOXIB]	–	–	–	ED50 (Rattus norvegicus [1]): 0.7 mg/kg/day
CC1(C)OC(c2ccc(S(N)(=O)=O)cc2)=C(c2cccc(F)c2)C1=O [POLMACOXIB]	47	830	8.3	Activity (Rattus norvegicus [13]): 1.5; ED50 (Rattus norvegicus [1]): 0.1 mg/kg/day; ED50 (Rattus norvegicus [8]): 0.02 mg/kg/day; ED50 (Rattus norvegicus [6]): 0.01 mg/kg/day
CC1(C)OC(c2ccc(S(N)(=O)=O)cc2)=C(c2cccc(Cl)c2)C1=O	39	–	–	ED50 (Rattus norvegicus [8]): 0.03 mg/kg/day
Cc1cccc(C2=C(c3ccc(S(C)(=O)=O)cc3)OC3(CCCC3)C2=O)c1	26	–	–	–
CC1(C)OC(c2ccc(S(C)(=O)=O)cc2)=C(c2ccc(F)c(Cl)c2)C1=O	31	7600	760	–
CCCCc1ccc(C2=C(c3ccc(S(C)(=O)=O)cc3)OC(C)(C)C2=O)cc1	8	–	–	–
CC1(C)OC(c2ccc(S(N)(=O)=O)cc2)=C(c2ccccc2)C1=O	–	178	23.3	–
CC1(C)OC(c2ccc(S(N)(=O)=O)cc2F)=C(c2ccccc2)C1=O	–	55300	–	–
CC1(C)OC(c2ccc(S(C)(=O)=O)cc2)=C(c2cccnc2)C1=O	–	29100	1460	–
CC1(C)OC(c2ccc(S(C)(=O)=O)cc2)=C(c2cccc(Cl)c2)C1=O	16	–	–	–
CCC1(CC)OC(c2ccc(S(C)(=O)=O)cc2)=C(c2cccc(C)c2)C1=O	–	26000	1300	–
